Results from ChEMBL document CHEMBL4321814, “Design of Gallinamide A Analogs as Potent Inhibitors of the Cysteine Proteases Human Cathepsin L and Trypanosoma cruzi Cruzain” (J Med Chem, 2019).
Active and inactive are the calls of the source. The rule behind the calls is not given here.

Tests used:
Trypanosoma cruzi = type: functional; details: C2C12, 72 h, read-out: LD50 (the source's name)
[1] = target: Procathepsin L (Homo sapiens) (UniProt P07711); experiment: Inhibition of human cathepsin L assessed as Kinact /Ki ratio using fluorogenic substrate cbz-FR-AMC monitored for 90 to 120 mins by spectrophotometry
Summary of the method: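 Continuous kinetic assay with 0.5 ng/mL final cathepsin L and 10 μM Z-FR-AMC, with DMSO below 6%. Inhibitors were a 3-fold, 11-point series from […] to 1.0 μM. Substrate and inhibitor were combined and enzyme was added to start the reaction. AMC release was read for 2 h and converted via an AMC standard curve. Progress curves were fitted to a six-parameter covalent inhibition model (k_inact, association/dissociation constants).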

[2] = Cytotoxicity in mouse C2C12 cells assessed as reduction in cell viability incubated for 3 days; type: cell-based; details: read-out: LD50
Cruzipain = Cruzipain (Trypanosoma cruzi, UniProt P25779); experiment: Inhibition of recombinant Trypanosoma cruzi Cruzain expressed in Pichia pastoris using Z-Phe-Arg-AMC substrate incubated for 30 mins by fluorescence based assay
[3] = target: Procathepsin L (Homo sapiens) (UniProt P07711); experiment: Irreversible inhibition of human cathepsin L assessed as reduction in enzyme activity using fluorogenic substrate cbz-FR-AMC incubated for 30 mins followed by 100 fold dilution and measured after 2 hrs by spectrophotometry
Summary of the method: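 Preincubation-dilution: cathepsin L at 100-fold final assay concentration incubated 30 min with inhibitor at 10-fold its IC₅₀. Then diluted 100-fold into assay buffer with 10 μM Z-FR-AMC, giving standard enzyme level and 0.1× IC₅₀ inhibitor. AMC fluorescence read continuously in kinetic mode for 2 h and activity compared with vehicle control.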

[4] = target: Procathepsin L (Homo sapiens) (UniProt P07711); experiment: Reversible inhibition of human cathepsin L assessed as residual enzyme activity using fluorogenic substrate cbz-FR-AMC incubated for 30 mins followed by 100 fold dilution and measured after 1 hrs by spectrophotometry
[5] = target: Procathepsin L (Homo sapiens) (UniProt P07711); experiment: Irreversible inhibition of human cathepsin L assessed as residual enzyme activity using fluorogenic substrate cbz-FR-AMC incubated for 30 mins followed by 100 fold dilution and measured after 1 hrs by spectrophotometry
[6] = target: Procathepsin L (Homo sapiens) (UniProt P07711); experiment: Irreversible inhibition of human cathepsin L assessed as residual enzyme activity using fluorogenic substrate cbz-FR-AMC incubated for 30 mins followed by 100 fold dilution and measured after 2 hrs by spectrophotometry

Cruzipain, sequence (P25779 whole entry): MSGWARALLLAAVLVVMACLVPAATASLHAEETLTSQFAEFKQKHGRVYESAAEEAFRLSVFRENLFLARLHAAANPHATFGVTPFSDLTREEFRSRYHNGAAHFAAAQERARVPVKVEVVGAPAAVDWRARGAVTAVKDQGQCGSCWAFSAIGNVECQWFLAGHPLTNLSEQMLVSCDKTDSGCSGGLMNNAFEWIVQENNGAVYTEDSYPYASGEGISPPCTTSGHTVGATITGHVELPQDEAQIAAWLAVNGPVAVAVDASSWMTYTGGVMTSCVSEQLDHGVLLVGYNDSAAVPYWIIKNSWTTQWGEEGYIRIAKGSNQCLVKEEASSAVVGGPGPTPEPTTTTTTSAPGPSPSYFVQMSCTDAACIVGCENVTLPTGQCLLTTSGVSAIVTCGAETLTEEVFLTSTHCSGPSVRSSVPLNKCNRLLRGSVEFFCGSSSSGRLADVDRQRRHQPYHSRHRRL
Procathepsin L (Homo sapiens), sequence (P07711 114-333 limits assumed): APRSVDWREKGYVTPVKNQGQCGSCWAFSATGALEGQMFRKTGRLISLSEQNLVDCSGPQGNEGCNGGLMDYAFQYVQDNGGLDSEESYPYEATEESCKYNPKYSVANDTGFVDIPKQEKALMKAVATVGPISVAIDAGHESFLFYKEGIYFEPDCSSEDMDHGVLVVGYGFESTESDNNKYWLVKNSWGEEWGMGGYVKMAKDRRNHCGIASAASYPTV

Structure (SMILES) | LC50 (Trypanosoma cruzi) [nM] | Ratio [1] [×10³ /M/s] | CC50 at 72 h [2] [nM] | IC50 (Cruzipain) [nM] | inhibition [3] | Activity [4] [%] | inhibition [5] | Activity [6] [%]
COC1=CC(=O)N(C(=O)/C=C/[C@H](C)NC(=O)[C@H](CC(C)C)NC(=O)[C@H](CC(C)C)OC(=O)[C@H](Cc2ccccc2)N(C)C)[C@H]1Cc1ccccc1 | 18.6 | 3480 | > 10000 | 0.73 |  |  |  | 
CC[C@H](C)[C@@H](C(=O)O[C@@H](CC(C)C)C(=O)N[C@@H](CC(C)C)C(=O)N[C@@H](C)/C=C/C(=O)N1C(=O)C=C(OC)[C@@H]1Cc1ccccc1)N(C)C | 19.1 |  | > 10000 | 0.76 |  |  |  | 
CC(C)CCNC(=O)[C@H](CC(C)C)NC(=O)[C@H]1O[C@@H]1C(=O)O |  |  |  |  | Active |  |  | 
CC[C@H](C)[C@@H](C(=O)O[C@@H](CC(C)C)C(=O)N[C@@H](CC(C)C)C(=O)N[C@H](/C=C/C(=O)N1C(=O)C=C(OC)[C@@H]1CC(C)C)Cc1ccccc1)N(C)C | 61.8 |  | > 10000 | 1.08 |  |  |  | 
CC[C@H](C)[C@@H](C(=O)O[C@@H](CC(C)C)C(=O)N[C@@H](CC(C)C)C(=O)N[C@@H](C)CCC(=O)N1C(=O)C=C(OC)[C@@H]1C)N(C)C |  |  |  |  |  | 75 |  | 
COC1=CC(=O)N(C(=O)/C=C/[C@H](C)NC(=O)[C@H](CC(C)C)NC(=O)[C@H](CC(C)C)OC(=O)[C@H](C(C)C)N(C)C)[C@H]1C | 12.9 | 487 | > 10000 | 2.89 |  |  |  | 
COC1=CC(=O)N(C(=O)/C=C/[C@H](Cc2ccccc2)NC(=O)[C@H](CC(C)C)NC(=O)[C@H](CC(C)C)OC(=O)[C@H](Cc2ccccc2)N(C)C)[C@H]1Cc1ccccc1 | > 10000 | 1060 | > 10000 | 1.35 |  |  |  | 
CC[C@H](C)[C@@H](C(=O)O[C@@H](CC(C)C)C(=O)N[C@@H](CC(C)C)C(=O)N[C@H](/C=C/C(=O)N1C(=O)C=C(OC)[C@H]1Cc1ccccc1)Cc1ccccc1)N(C)C | 33.3 | 1030 | > 10000 | 1.07 |  |  |  | 
CC[C@H](C)[C@@H](C(=O)O[C@@H](CC(C)C)C(=O)N[C@@H](CC(C)C)C(=O)N[C@@H](/C=C/C(=O)N1C(=O)C=C(OC)[C@@H]1Cc1ccccc1)Cc1ccccc1)N(C)C | 1080 | 6.9 | > 10000 | 81 |  |  |  | 
CC[C@H](C)[C@@H](C(=O)O[C@@H](CC(C)C)C(=O)N[C@@H](CC(C)C)C(=O)N[C@H](/C=C/C(=O)N1C(=O)C=C(OC)[C@@H]1Cc1ccccc1)Cc1ccccc1)N(C)C | 33.8 | 719 | > 10000 | 1.15 |  |  |  | 
COC1=CC(=O)N(C(=O)/C=C/[C@H](Cc2ccccc2)NC(=O)[C@H](CC(C)C)NC(=O)[C@H](CC(C)C)OC(=O)[C@H](Cc2ccccc2)N(C)C)[C@@H]1Cc1ccccc1 | > 10000 | 1390 | > 10000 | 3.69 |  |  |  | 
COC1=CC(=O)N(C(=O)/C=C/[C@H](Cc2ccccc2)NC(=O)[C@H](CC(C)C)NC(=O)[C@H](CC(C)C)OC(=O)[C@H](Cc2ccccc2)N(C)C)[C@H]1C | 60.3 | 819 | > 10000 | 1.2 |  |  |  | 
COC1=CC(=O)N(C(=O)/C=C/[C@H](Cc2ccccc2)NC(=O)[C@H](CC(C)C)NC(=O)[C@H](CC(C)C)OC(=O)[C@H](C(C)C)N(C)C)[C@H]1CC(C)C | 16.4 | 1780 | > 10000 | 0.25 |  |  |  | 
CC[C@H](C)[C@@H](C(=O)O[C@@H](CC(C)C)C(=O)N[C@@H](CC(C)C)C(=O)N[C@@H](/C=C/C(=O)N1C(=O)C=C(OC)[C@H]1Cc1ccccc1)Cc1ccccc1)N(C)C | 537 | 23.9 | > 10000 | 37.1 |  |  |  | 
CC[C@H](C)[C@@H](C(=O)O[C@@H](CC(C)C)C(=O)N[C@@H](CC(C)C)C(=O)N[C@@H](C)/C=C/C(=O)N1C(=O)C=C(OC)[C@@H]1CC(C)C)N(C)C | 5.1 | 2510 | > 10000 | 0.49 |  |  |  | 
O=C(Cn1ccnc1[N+](=O)[O-])NCc1ccccc1 [BENZNIDAZOLE] | 1500 |  |  |  |  |  |  | 
C#CCCCCOC1=CC(=O)N(C(=O)/C=C/[C@H](C)NC(=O)[C@H](CC(C)C)NC(=O)[C@H](CC(C)C)OC(=O)[C@H]([C@@H](C)CC)N(C)C)[C@@H]1C | 17 |  | > 10000 | 0.47 |  |  |  | 
CC[C@H](C)[C@@H](C(=O)O[C@@H](CC(C)C)C(=O)N[C@@H](CC(C)C)C(=O)N[C@@H](C)/C=C/C(=O)N1C(=O)C=C(OC)[C@@H]1C)N(C)C [GALLINAMIDE A] | 14.7 | 901 | > 10000 | 0.26 |  |  | Active | 5
CC[C@H](C)[C@@H](C(=O)O[C@@H](CC(C)C)C(=O)N[C@@H](CC(C)C)C(=O)N[C@H](/C=C/C(=O)N1C(=O)C=C(OC)[C@@H]1C)Cc1ccccc1)N(C)C | 35.8 |  | > 10000 | 0.84 |  |  |  | 
